Experimental data from ChEMBL document CHEMBL1157494, “Reduction in post-prandial hyperglycemic excursion through alpha-glucosidase inhibition by beta-acetamido carbonyl compounds” (Bioorg Med Chem Lett, 2008).
The source made the active and inactive calls. The calls are words filed in the database; no cut-off is given here.

Key:
[1] = Inhibition of rat intestinal alpha-glucosidase activity
Rattus norvegicus [2] = species: Rattus norvegicus; test: Inhibition of rat intestinal alpha-glucosidase activity at 50 ug
Summary of the method: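 Rat intestinal α-glucosidase assayed in vitro. Compound added as 50 µg from a 5 mg/mL DMSO stock. Percent inhibition run in triplicate and given as mean SD.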

Rattus norvegicus [3] = test: Antihyperglycemic activity in Wistar rat assessed as reduction in postprandial blood glucose rise at 100 mg/kg, po by carbohydrate tolerance test; format: functional, organism-based; parameters: dose 100 mg/kg
Summary of the method: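 Rats housed at 22 °C under a 12 h light-dark cycle, six per group, then fasted overnight. Basal plasma glucose was measured by glucose oxidase on retro-orbital EDTA blood. Compounds were suspended in normal saline and given orally at 100 mg/kg; controls received saline only. Delta-glycemia was read at 30–120 min, shown as mean SD and compared by ANOVA with Bonferroni.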

SMILES | IC50 [1] [µM] | inhibition (Rattus norvegicus [2]) [%] | Activity (Rattus norvegicus [3])
CC(=O)NC(CC(=O)c1ccccc1)c1ccc([N+](=O)[O-])cc1 (centres undefined) | 25.6 | 72.2 | –
CC(=O)NC(CC(=O)c1ccc(F)cc1)c1ccc(F)cc1 (centres undefined) | – | 55.1 | –
CC(=O)NC(CC(=O)c1ccc([N+](=O)[O-])cc1)c1ccc([N+](=O)[O-])cc1 (centres undefined) | – | 52.7 | –
C[C@H]1O[C@H](O[C@H]2[C@H](O)[C@@H](O)[C@@H](O[C@H]3[C@H](O)[C@@H](O)[C@H](O)O[C@@H]3CO)O[C@@H]2CO)[C@H](O)[C@@H](O)[C@@H]1N[C@H]1C=C(CO)[C@@H](O)[C@H](O)[C@H]1O | – | – | Active

Second part, led by results:

IC50 [1] [µM] | inhibition (Rattus norvegicus [2]) [%] | SMILES | Activity (Rattus norvegicus [3])
5.53 | 95.1 | CC(=O)NC(CC(=O)c1ccc(Br)cc1)c1ccc(C)cc1 (centres undefined) | Active
– | 2.7 | CC(=O)NC(CC(=O)c1ccc(Br)cc1)c1ccc(F)cc1 (centres undefined) | –
9.07 | 85 | CC(=O)NC(CC(=O)c1ccc([N+](=O)[O-])cc1)c1ccc(C)cc1 (centres undefined) | Active
72.8 | 60.1 | CC(=O)NC(CC(=O)c1ccc(F)cc1)c1ccc(O)cc1 (centres undefined) | –
